# Activity calls are given as the source filed them. The calls are words filed in the database; no cut-off is given here.
# Tests used:
# A549 [1] = assay: Tested against A549 lung carcinoma in the sulforhodamine B assay.; format: functional, cell-based; details: Homo sapiens
# How it was run: (§1)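 Sulforhodamine B assay. Cells plated at 50 000/well; drug added on day 2 at 10^1–10^-5 μg/mL in half-log steps from DMSO stock diluted in PBS, final DMSO ≤0.1%. After 8-day exposure at 37 °C, cells fixed with TCA at 4 °C for 1 h and stained 30 min with 0.4% SRB. Dye solubilized in 10 mM Tris and OD read at 564 nm. Six wells per concentration; IC50 averaged.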
# UACC-375 = assay: Inhibitory activity against […] cell line; format: functional, cell-based; details: Homo sapiens
# B16 [2] = assay: Compound was tested against sc B16 melanoma at % tumor growth inhibition(TGI) in mice at 6 mg/kg dosage; no palpable tumor; format: functional; details: Mus musculus, route subcutaneous, read-out: TGI
# L1210 [3] = assay: Inhibitory activity against sensitive L1210 cell lines; format: functional, cell-based; details: Mus musculus
# L1210 [4] = assay: Inhibitory activity against resistant murine leukemia L1210 cell lines.; format: functional, cell-based; details: Mus musculus
# L1210 [5] = assay: Compound was tested against L1210 leukemia at % increase in life span (ILS) in mice at 8 mg/kg dosage.; format: functional; details: Mus musculus
# How it was run: (§2)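 Male DBA/2J mice, 10 per group, inoculated ip on day 0 with 10^6 freshly harvested leukemia cells. Compound given ip in equal doses on days 1, 5 and 9; controls received saline ip on the same days. Highest dose set 10% below the acute LD10. %ILS = 100 × (treated − control)/control, using median life span per group; value reported at highest nontoxic dose.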
# MCF7 [6] = assay: Tested against […] breast carcinoma (doxorubicin resistant) cell line in the sulforhodamine B assay.; format: functional, cell-based; details: Homo sapiens; how it was run: as §1
# MCF7 [7] = assay: Tested against […] breast carcinoma (mitoxantrone resistant)cell line in the sulforhodamine B assay.; format: functional, cell-based; details: Homo sapiens; how it was run: as §1
# OVCAR-3 = assay: Inhibitory activity against OVCAR-3 cell line; format: functional, cell-based; details: Homo sapiens
# P388 [8] = assay: Compound was tested against P388 leukemia at % increase in life span (ILS) in mice at 5 mg/kg dosage.; format: functional; details: Mus musculus; how it was run: as §2
# Rattus norvegicus [9] = organism: Rattus norvegicus; assay: Cardiotoxicity by a neonatal rat heart myocyte assay; format: toxicity
# How it was run: (§3)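 Neonatal rat heart myocytes exposed to drug for 1 h. Read-out is the ATP/protein ratio relative to untreated control myocytes. IC50 is the 1-h concentration that reduces this ratio to 50% of control.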
# Tumor cell line = assay: An average for IC50 values in the two solid tumor cell lines.; format: functional, cell-based
# WiDr [10] = assay: Tested against WiDr colon carcinoma (resistant) in the sulforhodamine B assay.; format: functional, cell-based; details: Homo sapiens; how it was run: as §1
# WiDr [11] = assay: Tested against WiDr colon (sensitive) in the sulforhodamine B assay.; format: functional, cell-based; details: Homo sapiens; how it was run: as §1
# [12] = Toxicity ratio determined by the quotient of IC50 values in the myocytes divided by the average value in the three tumor lines.; format: functional
# How it was run: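 Ratio is the myocyte cardiotoxicity IC50 (1-h exposure, ATP/protein ratio versus untreated myocytes) divided by the mean IC50 in sensitive L1210 and the two human tumor lines, measured with continuous exposure.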
# [13] = An average for IC50 values in the two solid tumor cell lines and sensitive L1210 leukemia cell line.; format: functional, cell-based
# MCF7 [14] = assay: Tested against […] breast carcinoma (sensitive) cell line in the sulforhodamine B assay.; format: functional, cell-based; details: Homo sapiens; how it was run: as §1
# P388 [15] = assay: Compound was tested against P388 leukemia at % increase in life span (ILS) in mice at 15 mg/kg dosage.; format: functional; details: Mus musculus; how it was run: as §2
# B16 [16] = assay: Compound was tested against sc B16 melanoma at % tumor growth inhibition(TGI) in mice at 3.2 mg/kg dosage.; format: functional; details: Mus musculus, route subcutaneous, read-out: TGI
# L1210 [17] = assay: Compound was tested against L1210 leukemia at % increase in life span (ILS) in mice at 1.6 mg/kg dosage.; format: functional; details: Mus musculus; how it was run: as §2
# P388 [18] = assay: Compound was tested against P388 leukemia at % increase in life span (ILS) in mice at 1.6 mg/kg dosage.; format: functional; details: Mus musculus; how it was run: as §2
# A549 [19] = assay: Compound was tested against A549 lung cancer cell line in the sulforhodamine B assay.; format: functional, cell-based; details: Homo sapiens; how it was run: as §1
# B16 [20] = assay: Compound was tested against sc B16 melanoma cell line in mice at 15 mg/kg dosage.; format: functional; details: Mus musculus, route subcutaneous, read-out: TGI
# L1210 [21] = assay: Compound was tested against L1210 leukemia cell line in mice at 15 mg/kg dosage.; format: functional; details: Mus musculus; how it was run: as §2
# P388 [22] = assay: Compound was tested against P388 leukemia cell line in mice at 15 mg/kg dosage.; format: functional; details: Mus musculus; how it was run: as §2
# WiDr [23] = assay: Compound was tested against WiDr colon carcinoma (resistant)cell line in the sulforhodamine B assay.; format: functional, cell-based; details: Homo sapiens; how it was run: as §1
# WiDr [24] = assay: Compound was tested against WiDr colon (sensitive) cell line in the sulforhodamine B assay.; format: functional, cell-based; details: Homo sapiens; how it was run: as §1
# P388 [25] = assay: Compound was tested against P388 leukemia at % increase in life span (ILS) in mice at 15 mg/kg dosage; Not active at highest dose tested (% ILS<25); format: functional, organism-based; parameters: dose 15 mg/kg; details: Mus musculus
# Rattus norvegicus [26] = organism: Rattus norvegicus; assay: Compound was tested for Cardiotoxicity by a neonatal rat heart myocyte assay.; format: functional; how it was run: as §3
# [27] = tested on: neonatal heart myocytes (Rattus norvegicus); assay: Cardio toxicity was measured.
# B16 [28] = assay: Compound were tested against sc B16 melanoma at % tumor growth inhibition(TGI) in mice at 3 mg/kg dosage.; format: functional; details: Mus musculus, route subcutaneous, read-out: TGI
# P388 [29] = assay: Compound was tested against P388 leukemia at % increase in life span (ILS) in mice at 3 mg/kg dosage.; format: functional; details: Mus musculus; how it was run: as §2
# A549 [30] = assay: Compound tested against A549 lung carcinoma in the sulforhodamine B assay.; format: functional, cell-based; details: Homo sapiens; how it was run: as §1
# L1210 [31] = assay: Compound was tested against L1210 leukemia at % increase in life span (ILS) in mice at 8 mg/kg dosage; Not active; format: functional, organism-based; parameters: dose 8 mg/kg; details: Mus musculus
# WiDr [32] = assay: Compound tested against WiDr colon carcinoma (resistant) in the sulforhodamine B assay.; format: functional, cell-based; details: Homo sapiens; how it was run: as §1
# WiDr [33] = assay: Compound tested against WiDr colon (sensitive) in the sulforhodamine B assay.; format: functional, cell-based; details: Homo sapiens; how it was run: as §1
SMILES,IC50 (A549 [1]) [nM],IC50 (UACC-375) [nM],IC50 (L1210 [3]) [nM],IC50 (L1210 [4]) [nM],IC50 (MCF7 [6]) [nM],IC50 (MCF7 [7]) [nM],IC50 (OVCAR-3) [nM],IC50 (Rattus norvegicus [9]) [nM],IC50 (Tumor cell line) [nM],IC50 (WiDr [10]) [nM],IC50 (WiDr [11]) [nM],Toxicity ratio [12],IC50 [13] [nM],IC50 (MCF7 [14]) [nM],also measured
CCOc1ccc2c3c(c4ccccc4cc13)C(=O)N(CCN(C)C)C2=O,2.9,19,8,6.7,18,14,0.8,1780,10,63,17,192,9.3,11,inhibition in vivo at 6 mg/kg (B16 [2]): > 100%; ILS at 8 mg/kg (L1210 [5]): 100%; ILS at 5 mg/kg (P388 [8]): 55%
CN(C)CCN1C(=O)c2cccc3cc(N)cc(c23)C1=O [AMONAFIDE],–,–,–,–,–,–,–,48400,2110,–,–,30,1610,–,ILS at 15 mg/kg (P388 [15]): 88%
O=C1c2c(O)ccc(O)c2C(=O)c2c(NCCNCCO)ccc(NCCNCCO)c21 [MITOXANTRONE],3.1,–,9.7,–,72,41,–,7740,27,488,8.1,368,21,8.7,inhibition in vivo at 3.2 mg/kg (B16 [16]): 130%; ILS at 1.6 mg/kg (L1210 [17]): 150%; ILS at 1.6 mg/kg (P388 [18]): 200%
CN(C)CCN1C(=O)c2cccc3cc4ccccc4c(c23)C1=O [AZONAFIDE],–,–,7,–,70,20,–,1980,64,–,–,44,45,18,IC50 (A549 [19]): 10 nM; inhibition in vivo at 15 mg/kg (B16 [20]): 74%; ILS at 15 mg/kg (L1210 [21]): 72%; ILS at 15 mg/kg (P388 [22]): 79%; IC50 (WiDr [23]): 94 nM; IC50 (WiDr [24]): 13 nM
Cc1ccc2c3c(c4ccccc4cc13)C(=O)N(CCN(C)C)C2=O,–,141,6.8,27,–,–,217,–,179,–,–,8.1,–,–,ILS (P388 [25]): inactive; IC50 (Rattus norvegicus [26]): 989 nM; IC50 [27]: 989 nM
CN(C)CCNc1ccc2c3c(c4ccccc4cc13)C(=O)N(CCN(C)C)C2=O,0.43,11,0.04,0.04,14,1.9,63,4190,37,14,1.7,171,25,1,inhibition in vivo at 3 mg/kg (B16 [28]): 66%; ILS at 3 mg/kg (P388 [29]): 44%
CN(C)CCOc1ccc2c3c(c4ccccc4cc13)C(=O)N(CCN(C)C)C2=O,–,31,0.2,1.3,8.9,3.9,31,5440,31,–,–,262,21,3.9,IC50 (A549 [30]): 0.58 nM; ILS (L1210 [31]): inactive; IC50 (WiDr [32]): 10 nM; IC50 (WiDr [33]): 2.4 nM

# Source: ChEMBL document CHEMBL1129062, “6- and 7-substituted 2-[2'-(dimethylamino)ethyl]-1,2-dihydro-3H-dibenz[de,h] isoquinoline-1,3-diones: synthesis, nucleophilic displacements, antitumor activity, and quantitative structure-activity relationships” (J Med Chem, 1996)
